From article PMC8592288 (Bioorganic chemistry, 2021)
One block for each molecule: values may come before it.

Assays:
[1] = subcutaneous administration; cited from earlier work
[2] = test system: HEK293 cells; assay: Viability assay, CellTiter-Glo; assay type: cell-based; conditions: HEK293, 18 h exposure
Outline: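 HEK293 cells transfected and dosed as in the VDR transcription assay. After 18 h at 37 °C, 5% CO2, CellTiter-Glo luminescence measured (intracellular ATP). Eight measurements per concentration, averaged with SEM. LD50 derived by non-linear regression.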

[3] = biological target: T1, VDR (Homo sapiens, UniProt P11473); assay: VDR transcription assay in the presence of 100 nM 1,25; assay type: cell-based
T1 sequence (P11473 1-427): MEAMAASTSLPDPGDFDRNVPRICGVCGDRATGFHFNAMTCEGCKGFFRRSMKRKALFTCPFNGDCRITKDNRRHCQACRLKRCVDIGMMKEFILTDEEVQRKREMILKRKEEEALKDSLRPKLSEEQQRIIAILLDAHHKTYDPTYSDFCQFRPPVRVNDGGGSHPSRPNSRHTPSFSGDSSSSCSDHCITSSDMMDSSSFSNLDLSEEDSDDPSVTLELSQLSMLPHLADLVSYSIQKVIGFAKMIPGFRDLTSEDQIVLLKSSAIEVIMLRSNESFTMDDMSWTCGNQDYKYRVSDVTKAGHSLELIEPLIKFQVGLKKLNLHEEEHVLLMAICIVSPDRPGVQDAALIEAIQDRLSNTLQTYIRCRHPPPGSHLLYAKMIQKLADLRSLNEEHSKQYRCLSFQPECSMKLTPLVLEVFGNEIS

[4] = biological target: T1, VDR; assay: VDR-mediated transcription assay, CYP24A1-luciferase reporter in HEK293 cells; assay type: cell-based; conditions: HEK293, maximum reached before decrease due to toxicity
Outline: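 HEK293 cells grown in DMEM high glucose with NEAA, 10 mM HEPES and 10% FBS. Transfected with VDR-CMV and CYP24A1 promoter-luciferase plasmids (Lipofectamine LTX/PLUS) for 16 h at 37 °C. Cells replated at 400,000 cells/mL onto Matrigel-treated 384-well plates for 4 h. […] Bright-Glo luminescence; n = 8; non-linear regression.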

[5] = test system: IL-1β; assay: HTRF IL1β cytokine assay, supernatant of activated RAW264.7 macrophages; assay type: cell-based, mouse; conditions: INFγ/LPS activated RAW264.7; 1,25(OH)2D3 20 nM, CTA 20 μM
[6] = test system: RAW264.7; assay: Griess assay, NO in IFNγ/LPS-activated RAW264.7 macrophages; assay type: cell-based, mouse; conditions: INFγ/LPS activated RAW264.7; 1,25(OH)2D3 20 nM, CTA 5 and 20 μM; 24-hour treatment
[7] = biological target: GST-CAR-LBD (Homo sapiens, UniProt Q14994); assay: TR-FRET coactivator binding assay for CAR; assay type: biochemical; conditions: CTA at 10 or 50 μM
GST-CAR-LBD, sequence (Q14994 109-352 limits assumed): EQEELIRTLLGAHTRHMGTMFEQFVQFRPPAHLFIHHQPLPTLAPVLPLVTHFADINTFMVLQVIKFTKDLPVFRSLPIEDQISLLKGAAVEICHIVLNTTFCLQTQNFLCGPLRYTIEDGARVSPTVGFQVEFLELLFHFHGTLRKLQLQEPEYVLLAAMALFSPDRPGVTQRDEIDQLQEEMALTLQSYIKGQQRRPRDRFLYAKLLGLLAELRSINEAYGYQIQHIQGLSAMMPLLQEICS

[8] = biological target: AR-LBD (Homo sapiens, UniProt P10275); assay: Fluorescence polarization coactivator binding assay; assay type: biochemical
AR-LBD, sequence (P10275 669-900 limits assumed): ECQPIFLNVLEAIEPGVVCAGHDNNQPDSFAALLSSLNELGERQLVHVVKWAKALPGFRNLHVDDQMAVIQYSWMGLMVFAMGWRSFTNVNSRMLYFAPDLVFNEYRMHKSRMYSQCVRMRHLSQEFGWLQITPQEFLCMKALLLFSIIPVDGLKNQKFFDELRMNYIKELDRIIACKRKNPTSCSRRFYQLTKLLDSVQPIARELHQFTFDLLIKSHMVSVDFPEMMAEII
Outline: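 Coactivator recruitment read by fluorescence polarization. AR-LBD at 5 μM with 7 nM Texas Red-labelled SRC2–3 peptide and 100 nM dihydrotestosterone. Incubated 3 h at room temperature, then read at Ex/Em 595/615 nm. Two independent experiments, each in quadruplicate.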

[9] = biological target: ERβ-LBD (Homo sapiens, UniProt Q92731); assay: Fluorescence polarization coactivator binding assay; assay type: biochemical
ERβ-LBD, sequence (Q92731 264-498 limits assumed, species assumed): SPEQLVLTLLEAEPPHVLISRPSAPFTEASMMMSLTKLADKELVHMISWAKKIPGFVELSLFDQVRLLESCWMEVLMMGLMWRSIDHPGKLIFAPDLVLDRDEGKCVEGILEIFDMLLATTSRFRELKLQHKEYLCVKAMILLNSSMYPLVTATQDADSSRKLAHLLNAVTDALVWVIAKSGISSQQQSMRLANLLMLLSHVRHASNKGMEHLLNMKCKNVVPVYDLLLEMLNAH
Outline: (§1)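 For ERα and ERβ, 1 μM LBD was mixed with 7 nM Texas Red-SRC2–2 coactivator peptide and 100 nM estradiol. After 3 h at room temperature, fluorescence polarization was read at Ex/Em 595/615 nm. Two independent experiments in quadruplicate.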

[10] = test system: ligand binding domain (LBD) of the VDR; conditions: two-hybrid assay; cited from earlier work
[11] = biological target: LXR α (Homo sapiens, UniProt Q13133); assay: Gal4 hybrid reporter transcription assay in HEK293T cells; assay type: cell-based; conditions: 1 μM CTA, 16 h
LXR α, sequence (Q13133 209-447 limits assumed): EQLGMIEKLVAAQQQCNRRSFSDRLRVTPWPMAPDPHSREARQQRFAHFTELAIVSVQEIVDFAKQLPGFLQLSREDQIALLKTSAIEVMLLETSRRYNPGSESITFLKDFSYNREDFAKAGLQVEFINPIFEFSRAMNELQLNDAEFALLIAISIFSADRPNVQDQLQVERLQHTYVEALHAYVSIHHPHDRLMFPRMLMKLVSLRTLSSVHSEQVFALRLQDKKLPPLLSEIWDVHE
Outline: (§2)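 HEK293T cells transfected using Lipofectamine LTX with pFR-Luc, pRL-SV40 and pFA-CMV plasmids encoding Gal4 fusions of the human receptor LBDs. Cells then held 16 h in OptiMEM with penicillin/streptomycin, 1 μM test compound and 0.1% DMSO. Dual-Glo luciferase read-out. Controls: 0.1% DMSO, and 1 μM TO901317 or 1 μM tretinoin as reference agonists. Duplicates, four independent repeats.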

[12] = biological target: TRα-LBD (Homo sapiens, UniProt P10827); assay: Fluorescence polarization coactivator binding assay; assay type: biochemical
TRα-LBD, sequence (P10827 148-410 isoform P10827-2 limits assumed): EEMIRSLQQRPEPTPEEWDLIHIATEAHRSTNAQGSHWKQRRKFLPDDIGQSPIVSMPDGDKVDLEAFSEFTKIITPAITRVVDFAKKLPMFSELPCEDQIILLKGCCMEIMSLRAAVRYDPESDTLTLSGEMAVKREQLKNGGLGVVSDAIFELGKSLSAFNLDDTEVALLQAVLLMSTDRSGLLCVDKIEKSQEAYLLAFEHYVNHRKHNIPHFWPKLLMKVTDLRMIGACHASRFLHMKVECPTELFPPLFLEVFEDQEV
Outline: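 FP coactivator binding with TRα-LBD (1 μM), Texas Red-labelled SRC2–2 (7 nM) and triiodothyronine (100 nM). Incubated 3 h at room temperature; polarization read at 595/615 nm (Ex/Em). Two independent experiments, quadruplicate wells.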

[13] = biological target: ERα-LBD (Homo sapiens, UniProt P03372); assay: Fluorescence polarization coactivator binding assay; assay type: biochemical
ERα-LBD, sequence (P03372 311-547 limits assumed, species assumed): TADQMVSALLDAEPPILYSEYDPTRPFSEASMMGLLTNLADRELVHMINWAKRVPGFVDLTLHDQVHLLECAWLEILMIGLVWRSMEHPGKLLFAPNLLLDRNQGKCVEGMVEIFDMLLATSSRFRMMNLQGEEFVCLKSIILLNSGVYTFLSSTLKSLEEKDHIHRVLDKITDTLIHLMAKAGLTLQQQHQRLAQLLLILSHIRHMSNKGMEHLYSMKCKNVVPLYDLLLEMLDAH
Outline: as §1

[14] = biological target: LXR β (Homo sapiens, UniProt P55055); assay: Gal4 hybrid reporter transcription assay in HEK293T cells; assay type: cell-based; conditions: 1 μM CTA, 16 h
LXR β, sequence (P55055 222-460 limits assumed): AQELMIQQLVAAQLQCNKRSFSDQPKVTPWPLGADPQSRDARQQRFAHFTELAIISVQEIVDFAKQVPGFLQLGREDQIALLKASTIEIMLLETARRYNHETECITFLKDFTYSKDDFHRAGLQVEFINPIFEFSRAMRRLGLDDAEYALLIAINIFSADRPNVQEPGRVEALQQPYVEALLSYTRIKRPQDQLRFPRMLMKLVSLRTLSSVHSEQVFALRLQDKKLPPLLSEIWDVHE
Outline: as §2

[15] = test system: CYP24A1; assay: RT-PCR of VDR target gene CYP24A1 in Caco2 cells; assay type: cell-based, human
[16] = biological target: TRβ-LBD (Homo sapiens, UniProt P10828); assay: Fluorescence polarization coactivator binding assay; assay type: biochemical
TRβ-LBD, sequence (P10828 217-461 limits assumed): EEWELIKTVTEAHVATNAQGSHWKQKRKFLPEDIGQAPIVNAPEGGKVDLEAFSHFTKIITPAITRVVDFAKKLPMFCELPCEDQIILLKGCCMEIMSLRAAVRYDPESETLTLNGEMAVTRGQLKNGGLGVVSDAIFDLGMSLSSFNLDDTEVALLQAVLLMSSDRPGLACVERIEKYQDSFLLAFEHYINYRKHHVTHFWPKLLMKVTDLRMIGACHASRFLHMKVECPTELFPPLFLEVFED
Outline: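 TRβ-LBD used at 0.8 μM, with 7 nM Texas Red-SRC2–2 peptide and 1 μM triiodothyronine. Incubated 3 h at room temperature; fluorescence polarization measured at Ex/Em 595/615 nm. Two independent experiments in quadruplicate.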

[17] = test system: CYP24A1; conditions: at 7.5 μM; cited from earlier work
[18] = biological target: GST-hPXR-LBD (Homo sapiens, UniProt O75469); assay: TR-FRET competition assay for PXR; assay type: binding; conditions: CTA at 10 or 50 μM
GST-hPXR-LBD, sequence (O75469 146-433 limits assumed): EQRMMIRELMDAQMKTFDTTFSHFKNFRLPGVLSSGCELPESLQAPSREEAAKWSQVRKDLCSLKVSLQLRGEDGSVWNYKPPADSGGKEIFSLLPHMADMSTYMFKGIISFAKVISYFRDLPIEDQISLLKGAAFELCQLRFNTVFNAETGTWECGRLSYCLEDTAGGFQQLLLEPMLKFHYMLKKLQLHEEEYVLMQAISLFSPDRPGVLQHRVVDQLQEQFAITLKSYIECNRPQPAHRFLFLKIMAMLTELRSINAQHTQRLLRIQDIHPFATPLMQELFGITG
Outline: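 TR-FRET competition in pH 7.5 buffer (50 mM Tris, 50 mM KCl, 20 mM MgCl2, 1 mM CHAPS, 0.1 mg/mL BSA, 0.05 mM DTT). Test compound added in DMSO (0.4% final); TO901317 as positive control. After 30 min, excitation 340 nm, ratio 520/490 nm ×10000. n = 8.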

[19] = biological target: RARα (Homo sapiens, UniProt P10276); assay: Gal4 hybrid reporter transcription assay in HEK293T cells; assay type: cell-based; conditions: 1 μM CTA, 16 h
RARα, sequence (P10276 183-417 limits assumed): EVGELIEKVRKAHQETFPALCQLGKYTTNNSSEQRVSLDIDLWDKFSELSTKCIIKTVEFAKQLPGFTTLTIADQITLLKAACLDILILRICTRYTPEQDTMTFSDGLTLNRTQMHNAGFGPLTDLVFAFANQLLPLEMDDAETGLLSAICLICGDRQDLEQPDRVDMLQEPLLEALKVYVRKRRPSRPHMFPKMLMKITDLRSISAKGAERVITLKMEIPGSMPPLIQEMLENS
Outline: as §2

[20] = biological target: PPARγ-LBD (Homo sapiens, UniProt P37231); assay: Fluorescence polarization coactivator binding assay; assay type: biochemical
PPARγ-LBD, sequence (P37231 238-503 limits assumed, species assumed): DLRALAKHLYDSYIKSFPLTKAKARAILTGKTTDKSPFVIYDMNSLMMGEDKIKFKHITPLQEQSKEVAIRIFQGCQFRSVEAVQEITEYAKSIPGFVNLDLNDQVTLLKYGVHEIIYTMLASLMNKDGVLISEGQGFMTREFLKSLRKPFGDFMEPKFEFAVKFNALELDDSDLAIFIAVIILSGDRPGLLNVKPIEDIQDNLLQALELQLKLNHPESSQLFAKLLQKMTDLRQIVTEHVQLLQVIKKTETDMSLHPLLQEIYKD
Outline: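 Mix of PPARγ-LBD (5 μM), Texas Red-labelled DRIP2 coactivator peptide (7 nM) and rosiglitazone (5 μM). Held 3 h at room temperature, then fluorescence polarization read at Ex/Em 595/615 nm. Two independent experiments in quadruplicate.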

[21] = test system: iNOS; assay: RT-PCR of iNOS in IFNγ/LPS-activated RAW264.7 macrophages; assay type: cell-based, mouse; conditions: INFγ/LPS activated RAW264.7, CTA 5 and 20 μM
[22] = test system: IL-1β; assay: RT-PCR of IL-1β in IFNγ/LPS-activated RAW264.7 macrophages; assay type: cell-based, mouse; conditions: INFγ/LPS activated RAW264.7, CTA 5 and 20 μM
[23] = biological target: hFXR (Homo sapiens, UniProt Q96RI1); assay: FXR transcription assay, BSEP-luciferase in HeLa cells; assay type: cell-based; conditions: 24 h
hFXR, sequence (Q96RI1 whole entry): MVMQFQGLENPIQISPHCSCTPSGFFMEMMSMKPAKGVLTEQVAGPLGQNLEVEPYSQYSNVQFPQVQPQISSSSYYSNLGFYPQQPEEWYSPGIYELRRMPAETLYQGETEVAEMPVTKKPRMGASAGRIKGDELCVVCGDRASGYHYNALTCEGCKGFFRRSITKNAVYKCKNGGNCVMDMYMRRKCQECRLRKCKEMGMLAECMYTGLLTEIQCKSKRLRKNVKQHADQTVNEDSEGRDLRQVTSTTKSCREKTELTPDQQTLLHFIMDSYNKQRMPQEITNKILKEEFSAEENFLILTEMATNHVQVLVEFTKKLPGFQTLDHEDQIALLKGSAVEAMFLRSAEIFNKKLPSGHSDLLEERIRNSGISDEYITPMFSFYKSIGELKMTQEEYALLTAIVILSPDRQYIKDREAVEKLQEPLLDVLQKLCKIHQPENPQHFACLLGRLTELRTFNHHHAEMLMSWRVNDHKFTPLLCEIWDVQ
hFXR, sequence (P19793 whole entry partner): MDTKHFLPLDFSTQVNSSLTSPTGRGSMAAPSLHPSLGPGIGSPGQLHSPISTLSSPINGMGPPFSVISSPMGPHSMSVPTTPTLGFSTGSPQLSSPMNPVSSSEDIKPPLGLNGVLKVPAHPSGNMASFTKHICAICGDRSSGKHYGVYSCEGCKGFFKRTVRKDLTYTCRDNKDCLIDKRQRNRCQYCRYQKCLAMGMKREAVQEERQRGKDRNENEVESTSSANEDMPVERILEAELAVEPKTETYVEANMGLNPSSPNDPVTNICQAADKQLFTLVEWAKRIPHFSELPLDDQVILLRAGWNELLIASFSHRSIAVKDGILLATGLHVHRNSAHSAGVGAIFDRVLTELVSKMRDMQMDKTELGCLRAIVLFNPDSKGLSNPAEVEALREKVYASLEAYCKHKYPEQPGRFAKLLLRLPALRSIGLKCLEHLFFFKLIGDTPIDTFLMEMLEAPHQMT
Outline: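 HeLa cells grown in DMEM high glucose with 10% FCS, seeded at 8000 cells/well 24 h before transfection, then switched to 0.5% charcoal-stripped FCS. Calcium phosphate co-transfection with pcDNA3-hFXR, pSG5-hRXR, a BSEP promoter-luciferase (pGL3basic) reporter and pRL-SV40. Test compound added in 0.1% DMSO in phenol red-free medium for 24 h. Dual-Glo luciferase read-out. Controls: 0.1% DMSO and 1 μM GW4064. Triplicates, four independent repeats.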

[24] = test system: RAW264.7 cells; assay: Cytotoxicity on RAW264.7 cells, CellTiter-Glo; assay type: cell-based, mouse; conditions: RAW264.7, concentrations up to 100 μM
[25] = biological target: RXRα-LBD (Homo sapiens, UniProt P19793); assay: Fluorescence polarization coactivator binding assay; assay type: biochemical
RXRα-LBD, sequence (P19793 227-458 limits assumed): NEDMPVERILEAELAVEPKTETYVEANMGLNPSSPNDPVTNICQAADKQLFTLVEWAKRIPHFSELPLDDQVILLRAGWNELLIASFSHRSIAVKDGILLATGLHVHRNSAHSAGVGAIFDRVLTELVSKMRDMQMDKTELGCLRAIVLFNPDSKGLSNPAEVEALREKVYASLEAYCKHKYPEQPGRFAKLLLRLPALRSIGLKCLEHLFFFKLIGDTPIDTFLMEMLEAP
Outline: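 RXRα-LBD (1 μM) combined with Texas Red-SRC2–3 peptide (7 nM) and bexarotene (2 μM). Incubated 3 h at room temperature; polarization detected at 595/615 nm. Two independent experiments, each in quadruplicate.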

[26] = biological target: T2, Danio Rerio vitamin D receptor ligand binding domain (Danio rerio, UniProt Q9PTN2 156-453); assay: crystal structure
T2 sequence (looked up): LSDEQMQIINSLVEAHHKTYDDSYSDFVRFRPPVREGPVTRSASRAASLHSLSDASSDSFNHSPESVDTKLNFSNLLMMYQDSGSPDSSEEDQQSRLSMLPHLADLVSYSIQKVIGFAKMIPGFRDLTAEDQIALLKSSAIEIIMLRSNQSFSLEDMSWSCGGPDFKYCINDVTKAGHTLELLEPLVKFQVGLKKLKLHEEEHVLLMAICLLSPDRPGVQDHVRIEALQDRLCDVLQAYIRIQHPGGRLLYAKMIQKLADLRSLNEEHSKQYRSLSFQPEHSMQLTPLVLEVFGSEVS

Molecule: C=C1/C(=C\C=C2/CCC[C@]3(C)[C@@H]([C@H](C)CC(=O)OC)CC[C@@H]23)C[C@@H](O)C[C@@H]1O [CTA-ME, Methyl (R)-3-((1R,3aS,7aR,E)-4-((Z)-2-((3S,5R)-3,5-dihydroxy-2-methylenecyclohexylidene)ethylidene)-7a-methyloctahydro-1H-inden-1-yl)butanoate]
antirachitic activity [1]: antirachitic activity
LD50 (Cell-titer Glo viability) [2]: 13.9 µM
IC50 [3]: 8.16 µM
level of activation of gene expression in comparison to 100 nM 1,25(OH)2D3 [4]: 30%

Molecule: C=C1/C(=C\C=C2/CCC[C@]3(C)[C@@H]([C@H](C)CCCC(C)(C)O)CC[C@@H]23)C[C@@H](O)C[C@@H]1O [1,25(OH)2D3, 1α,25-dihydroxyvitamin D3, reference compound]
IL-1β protein (HTRF) [5]: Reduced IL-1β protein
production of NO in comparison to vehicle [6]: reduced the production of NO

Molecule: C=C1/C(=C\C=C2/CCC[C@]3(C)[C@@H]([C@H](C)CC(=O)O)CC[C@@H]23)C[C@@H](O)C[C@@H]1O [CTA, (R)-3-((1R,3aS,7aR,E)-4-((Z)-2-((3S,5R)-3,5-dihydroxy-2-methylenecyclohexylidene)ethylidene)-7a-methyloctahydro-1H-inden-1-yl)butanoic acid]
induction of CAR-coactivator interactions [7]: did not bind to PXR or induce CAR-coactivator interactions
activation of androgen receptor [8]: not activated
activation of estrogen receptor ERβ [9]: not activated
recruitment of SRC-1 to VDR LBD [10]: induces recruitment of SRC-1
activation of liver X receptor α [11]: not activated
activation of thyroid receptor TRα [12]: not activated
activation of estrogen receptor ERα [13]: not activated
activation of liver X receptor β [14]: not activated
expression of CYP24A1 in the presence of 1,25(OH)2D3 ([15]; Caco2, 18 h, co-treatment with 1,25(OH)2D3): strongly induced
CYP24A1 upregulation compared to lithocholic acid at 10 μM ([15]; intestinal cells (Caco2), CTA at 10 μM): 100 fold
activation of thyroid receptor TRβ [16]: not activated
IL-1β protein (HTRF) [5]: Reduced IL-1β protein
production of NO in comparison to vehicle [6]: significant reduction
antirachitic activity [1]: antirachitic activity
CYP24A1 upregulation in DU145 cells [17]: 9 fold
binding to PXR [18]: did not bind
LD50 (Cell-titer Glo viability) [2]: 96.0 µM
activation of retinoic acid receptor [19]: not activated
activation of peroxisome proliferator-activated receptor [20]: not activated
iNOS gene transcription (RT-PCR) [21]: reduction of gene transcription was observed
IL-1β gene transcription (RT-PCR) [22]: reduction of gene transcription was observed
IC50 [3]: 72.2 µM
activation of farnesoid X receptor [23]: not activated
cytotoxic effects (luminescence viability assay) [24]: absence of any cytotoxic effects
level of activation of gene expression in comparison to 100 nM 1,25(OH)2D3 [4]: 30%
activation of retinoid X receptor [25]: not activated

binding result [26]: binds
Molecule: NHPMLMNLLKDN [coactivator MED1 NR2 peptide]
